Assay results: ChEMBL document CHEMBL4393735, “Molecular modelling, synthesis, and biological evaluations of a 3,5-disubstituted isoxazole fatty acid analogue as a PPARα-selective agonist” (Bioorg Med Chem, 2019)
The source made the active and inactive calls.

Tests used:
[1] = molecular target: T1, Peroxisome proliferator-activated receptor alpha (Homo sapiens) (UniProt Q07869); experiment: Agonist activity at PPARalpha in human Huh7 cells assessed as SREBF1 mRNA expression at 50 uM measured after 18 hrs by qRT-PCR analysis; assay type: cell-based
T1 sequence (whole entry): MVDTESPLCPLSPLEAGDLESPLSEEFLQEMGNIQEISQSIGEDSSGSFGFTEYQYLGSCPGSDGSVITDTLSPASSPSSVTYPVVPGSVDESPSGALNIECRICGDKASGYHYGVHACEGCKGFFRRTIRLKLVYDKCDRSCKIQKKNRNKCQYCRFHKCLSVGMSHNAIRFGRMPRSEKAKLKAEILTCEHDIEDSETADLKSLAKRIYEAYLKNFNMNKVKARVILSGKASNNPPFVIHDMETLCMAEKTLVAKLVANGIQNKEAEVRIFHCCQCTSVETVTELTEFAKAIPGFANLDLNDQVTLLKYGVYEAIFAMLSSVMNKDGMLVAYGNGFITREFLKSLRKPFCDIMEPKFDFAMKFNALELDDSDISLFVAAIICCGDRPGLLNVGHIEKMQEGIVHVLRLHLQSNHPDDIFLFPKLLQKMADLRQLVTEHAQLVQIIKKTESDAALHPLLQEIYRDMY
In short: (§1)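 Treatment for 18 h at 50 μM (or 1 μM for the 1 μM agents), DMSO vehicle. Harvested for qPCR. mRNA normalized to TBP by the comparative threshold method, expressed relative to DMSO control. Two biological replicates run in duplicate, mean ± SEM. Primary hepatocytes came from male C57BL/6N mice aged 7–8 weeks, isolated by portal-vein perfusion and digestion, seeded on collagen I and used on day 2. HuH-7 cells were kept in DMEM with 10% FBS and ITS.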

[2] = molecular target: T2, Retinoic acid receptor RXR-alpha (Homo sapiens) (UniProt P19793); experiment: Agonist activity at full length human FLAG-tagged GAL4-DBD fused RXRalpha LBD (202 to 462 residues) expressed in COS1 cells at 25 to 50 uM measured after 18 hrs by dual luciferase reporter gene assay; assay type: cell-based
T2 sequence (whole entry): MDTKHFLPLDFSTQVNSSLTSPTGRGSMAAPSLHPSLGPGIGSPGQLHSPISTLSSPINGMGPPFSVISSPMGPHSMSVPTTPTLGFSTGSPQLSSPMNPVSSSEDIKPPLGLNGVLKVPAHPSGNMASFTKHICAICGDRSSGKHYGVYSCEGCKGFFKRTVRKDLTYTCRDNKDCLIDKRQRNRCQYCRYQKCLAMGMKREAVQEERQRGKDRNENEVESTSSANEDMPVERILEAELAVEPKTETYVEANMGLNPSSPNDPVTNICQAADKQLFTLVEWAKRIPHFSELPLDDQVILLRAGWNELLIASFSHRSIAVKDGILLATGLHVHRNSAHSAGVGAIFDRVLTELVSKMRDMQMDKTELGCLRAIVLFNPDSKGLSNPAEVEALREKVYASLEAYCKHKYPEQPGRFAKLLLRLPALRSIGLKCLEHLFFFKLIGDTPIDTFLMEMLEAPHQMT
In short: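 COS-1 cells were transfected using Lipofectamine 2000 with GAL4-DBD–human NR-LBD plasmid, a 5×UAS-SV40 firefly luciferase reporter and pRL-CMV. After 6 h, cells were treated with 0, 25 or 50 μM in 0.1% DMSO (final) for 18 h. Firefly signal was normalized to Renilla, then to DMSO control and GAL4-only. Three biological replicates in quadruplicate, mean ± SEM, two-way ANOVA with Bonferroni.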

[3] = molecular target: T1, Peroxisome proliferator-activated receptor alpha (Homo sapiens); experiment: Agonist activity at full length human FLAG-tagged GAL4-DBD fused PPARalpha LBD (168 to 468 residues) expressed in COS1 cells transfected with hRXRalpha and hCPT1A-driven reporter assessed as increase in CPT1A mRNA level at 50 uM measured after 18 hrs by dual luciferase reporter gene assay; assay type: cell-based
In short: (§2)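 COS-1 cells were transfected with full-length human PPARα (or PPARγ) plus RXRα expression plasmids, with a wild-type or PPRE-mutated CPT1A-intronic (or PLIN1) luciferase reporter and pRL-CMV. Cells were treated with 50 μM in 0.1% DMSO (final) for 18 h. Dual-luciferase read-out normalized to DMSO control. Three biological replicates in quadruplicate, mean ± SEM.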

[4] = tested on: SGBS; experiment: Upregulation of PPARgamma gene expression in human preadipocyte derived from Simpson-Golabi-Behmel syndrome (SGBS) patient at 25 uM measured for 12 days by qRT-PCR analysis; assay type: functional, cell-based
In short: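 SGBS cells grown 4 days in biotin/D-pantothenate medium, then differentiated without FBS (apo-transferrin, insulin, T3, hydrocortisol, IBMX, dexamethasone) with 25 μM compound or 0.1 % DMSO added from day 0. After 4 days, switched to maintenance medium without IBMX/dexamethasone, renewed day 8. qPCR on days 0, 4, 8, 12, normalized to TBP (comparative threshold) and to day 0. Minimum three biological replicates in duplicate, mean ± SEM.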

[5] = molecular target: T1, Peroxisome proliferator-activated receptor alpha (Homo sapiens); experiment: Agonist activity at full length human FLAG-tagged GAL4-DBD fused PPARalpha LBD (168 to 468 residues) expressed in COS1 cells transfected with hRXRalpha and pGL3-CPT1AInt PPRE mutant assessed as CPT1A mRNA level at 50 uM measured after 18 hrs by dual luciferase reporter gene assay; assay type: cell-based; in short: as §2
[6] = molecular target: T3, Peroxisome proliferator-activated receptor alpha (Mus musculus) (UniProt P23204); experiment: Agonist activity at PPARalpha in C57BL/6N mouse primary hepatocytes assessed as activation of Cpt1a mRNA expression at 50 uM measured after 18 hrs by qRT-PCR analysis; assay type: cell-based; in short: as §1
T3 sequence (whole entry): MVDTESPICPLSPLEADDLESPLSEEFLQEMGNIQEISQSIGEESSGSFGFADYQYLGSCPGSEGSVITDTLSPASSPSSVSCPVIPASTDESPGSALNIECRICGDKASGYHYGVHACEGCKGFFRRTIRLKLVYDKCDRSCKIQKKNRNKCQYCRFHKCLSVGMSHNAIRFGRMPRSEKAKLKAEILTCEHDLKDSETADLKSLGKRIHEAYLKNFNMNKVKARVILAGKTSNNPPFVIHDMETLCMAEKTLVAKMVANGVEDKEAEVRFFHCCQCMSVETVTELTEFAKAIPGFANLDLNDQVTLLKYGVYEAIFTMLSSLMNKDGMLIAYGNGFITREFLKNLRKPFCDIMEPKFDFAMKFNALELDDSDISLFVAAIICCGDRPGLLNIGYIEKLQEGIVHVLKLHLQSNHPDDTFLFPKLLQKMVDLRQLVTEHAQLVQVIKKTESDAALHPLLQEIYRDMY

[7] = molecular target: T1, Peroxisome proliferator-activated receptor alpha (Homo sapiens); experiment: Agonist activity at PPARalpha in human Huh7 cells assessed as activation of CPT1A mRNA expression at 50 uM measured after 18 hrs by qRT-PCR analysis; assay type: cell-based; in short: as §1
[8] = tested on: SGBS; experiment: Upregulation of ADIPOQ gene expression in human preadipocyte derived from Simpson-Golabi-Behmel syndrome (SGBS) patient at 25 uM measured for 12 days by qRT-PCR analysis; assay type: functional, cell-based
In short: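 SGBS cells were differentiated with serum-free induction medium containing 25 μM test agent, 2 μM rosiglitazone or 0.1% DMSO from day 0. IBMX and dexamethasone were removed on day 4 and medium was renewed on day 8. RNA was taken on days 0, 4, 8 and 12 for qPCR, normalized to TBP and to day 0. At least three biological replicates in duplicate, two-way ANOVA with Bonferroni.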

## CCCCCCCc1cc(CCCCCC(=O)O)no1
[1]
  Activity: inactive
[2]
  Activity: inactive
[3]
  Activity: Active
[4]
  Activity: Active
[5]
  Activity: inactive
[6]
  Activity: Active
[7]
  Activity: Active
[8]
  Activity: Active
